Assay results: paper PMC9939360 (Acta Pharmaceutica Sinica. B, 2022)
Like-named read-outs stand apart in the source and are kept apart here. Marks after values point to notes of the source that are not given here.

Key:
M4 [1] = details: rhesus monkeys; cited from earlier work
M4 [2] = details: humans; cited from earlier work
hM4 mAChR [3] = target: T1, hM4 mAChR (Homo sapiens, UniProt P08173); assay type: binding; details: for LogαACh (logarithm of the binding cooperativity factor between M4-PAMs and ACh): CHO cells stably expressing hM4, mean ± SEM
T1 sequence (P08173 1-479): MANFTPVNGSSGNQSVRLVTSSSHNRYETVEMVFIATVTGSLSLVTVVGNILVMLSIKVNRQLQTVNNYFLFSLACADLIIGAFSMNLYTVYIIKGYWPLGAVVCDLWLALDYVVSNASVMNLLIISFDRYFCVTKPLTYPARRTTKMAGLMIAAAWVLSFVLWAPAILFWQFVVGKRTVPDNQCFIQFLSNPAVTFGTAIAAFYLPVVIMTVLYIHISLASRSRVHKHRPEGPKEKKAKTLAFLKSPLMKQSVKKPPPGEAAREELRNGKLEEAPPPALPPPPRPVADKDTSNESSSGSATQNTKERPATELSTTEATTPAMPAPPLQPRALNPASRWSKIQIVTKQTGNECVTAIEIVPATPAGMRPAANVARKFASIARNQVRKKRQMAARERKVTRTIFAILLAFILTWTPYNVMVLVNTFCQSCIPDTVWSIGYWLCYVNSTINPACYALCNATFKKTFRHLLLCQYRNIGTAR
Method in brief: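 Intact FlpIn CHO cells stably expressing human M4 were grown in DMEM/5% FBS, plated at 20,000 per well and grown overnight at 37 °C. After PBS washes, cells were incubated with an ACh concentration series, with or without increasing test compound concentrations, plus [3H]-NMS (~0.1 nmol/L). Atropine (10 μmol/L) defined nonspecific binding. Cells were washed with ice-cold 0.9% NaCl and counted by scintillation. KB and α came from an allosteric ternary complex model fit.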

hM4 mAChR [4] = target: T1, hM4 mAChR; assay: [35S]-GTPγS binding assay with ACh, operational model of allosterism; assay type: biochemical; details: mean ± SEM; for LogβACh (logarithm of the activation cooperativity factors between ACh and M4-PAMs): determined by subtracting (α) from the (αβ) parameters; for LogαβACh (logarithm of the operational functional cooperativity factors between ACh and M4-PAMs) / Logτ (logarithm of the operational efficacy parameter of M4-PAMs as allosteric agonists): hM4 membranes
Method in brief: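 Membranes from FlpInCHO cells stably expressing wild-type human M4, 15 μg per assay, preincubated 60 min at 30 °C with 10 μmol/L GDP and ACh (10 nmol/L–10 mmol/L), with or without M4-PAMs (0.1–10 μmol/L). [35S]GTPγS (1 nmol/L, as added) then given for 30 min at 30 °C. Bound label collected on GF/B filters and counted by scintillation. Data fitted to an operational model of allosterism and agonism.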

M1, M2, M3 and M5 = assay: Tango assay, selectivity over other muscarinic subtypes; assay type: cell-based
Method in brief: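 HEK293 cells stably carrying a tTA-dependent luciferase reporter and a β-arrestin2–TEV fusion were kept in DMEM/10% FBS with puromycin and hygromycin B at 37 °C, 5% CO2. They were transfected, then replated on day 3 at 15,000–20,000 cells/well on poly-L-lysine. On day 4 test compound was added in HEPES/1× HBSS buffer, pH 7.4. On day 5, Bright-Glo luminescence was read after 15–20 min at room temperature (RLU). Carbachol served as reference agonist.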

Kb (hM4 mAChR [3]) [nM]	LogαACh (logarithm of the binding cooperativity factor between M4-PAMs and ACh) (hM4 mAChR [3])	LogβACh (logarithm of the activation cooperativity factors between ACh and M4-PAMs) (hM4 mAChR [4])	LogαβACh (logarithm of the operational functional cooperativity factors between ACh and M4-PAMs) (hM4 mAChR [4])	Logτ (logarithm of the operational efficacy parameter of M4-PAMs as allosteric agonists) (hM4 mAChR [4])	selectivity over other muscarinic acetylcholine receptor subtypes (M1, M2, M3 and M5)	SMILES	peak striatal SUV (M4 [1])	peak striatal SUV (M4 [2])
						CC1(Cn2cc(-c3ccc(C#N)nc3-c3ccc4c(c3)C(=O)N([11CH3])C4)cn2)CCCC1 [[^11C]MK-6884]	ca. 1.2	ca. 2.5
398	1.7 ± 0.3	0.1 ± 0.3	1.9 ± 0.2	0.3 ± 0.0		CN1Cc2ccc(-c3nc(C#N)ccc3-c3cnn(CC4CCCC4)c3)cc2C1=O [Compound 8, 5-(1-(cyclopentylmethyl)-1H-pyrazol-4-yl)-6-(2-methyl-3-oxoisoindolin-5-yl)picolinonitrile]		
398	1.4 ± 0.1	1.1 ± 0.2	2.5 ± 0.1 ^f	0.5 ± 0.0	selective	N#Cc1ccc(-c2cnn(CC3CCCC3)c2)c(-c2ccc3c(c2)C(=O)N(CCF)C3)n1 [Compound 12, 5-(1-(cyclopentylmethyl)-1H-pyrazol-4-yl)-6-(2-(2-fluoroethyl)-3-oxoisoindolin-5-yl)picolinonitrile]		
316	1.6 ± 0.2	0.4 ± 0.2	2.0 ± 0.2	0.7 ± 0.0		Cc1ccc(-c2cnn(CC3CCCC3)c2)c(-c2ccc3c(c2)C(=O)N(C)C3)n1 [Compound 10, 6-(3-(1-(cyclopentylmethyl)-1H-pyrazol-4-yl)-6-methylpyridin-2-yl)-2-methylisoindolin-1-one]		
398	1.6 ± 0.2	0.8 ± 0.2	2.4 ± 0.2 ^f	0.6 ± 0.0		N#Cc1ccc(-c2cnn(CC3CCCC3)c2)c(-c2ccc3c(c2)C(=O)N(CCCF)C3)n1 [Compound 13, 5-(1-(cyclopentylmethyl)-1H-pyrazol-4-yl)-6-(2-(3-fluoropropyl)-3-oxoisoindolin-5-yl)picolinonitrile]		
501	1.4 ± 0.2	0.5 ± 0.3	1.9 ± 0.2	0.5 ± 0.0		Cc1ccc(-c2cnn(CC3CCCC3)c2)c(-c2ccc3c(c2)C(=O)NC3)n1 [Compound 11, 6-(3-(1-(cyclopentylmethyl)-1H-pyrazol-4-yl)-6-methylpyridin-2-yl)isoindolin-1-one]		
